# Test results from PubChem BioAssay.
# A number with no mark means an inactive call.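 How the source made its calls, unless noted: active means viability increase at or above a cutoff of the median across tested compounds plus 3 SD (cut at about 8.5% in these data, passing the limit was not always enough); inconclusive means some gains above the cutoff, reason not given; inactive means the rest.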
# Assay: S. cerevisiae growth inhibition in restrictive medium, OD615, pilot screen, restrictive growth control, yeast lifespan reduction project (AID 706;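 active means growth inhibition above a set limit, 3 SD over mean compound inhibition, in both replicates, cut at about 43% in these data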;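 further: modified DeaD lifespan yeast strain shifted to restrictive glucose medium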)
# Details: OD615, 48 h, at 10 µM, active compounds read high
# In short: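 Material: modified S. cerevisiae; buffer or medium: CSMM-D glucose medium; doses: one concentration, 10 µM final, 0.25% DMSO; incubation: 48 h compound exposure at 30 °C; detection: optical density at 615 nm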
row,Compound,growth inhibition [%]
1,Cn1c(SCC(=O)Nc2ccc(F)cc2F)nnc1-c1cccnc1,-8.12
2,COc1ccccc1-c1nc2n(n1)C(c1ccccc1Cl)C(C(N)=O)=C(C)N2 (centres undefined),-6.96
3,COc1ccc(Nc2ccc3c(c2)=NC2(CCCCC2)[N+]=3[O-])cc1,-11.8
4,O=C(CNS(=O)(=O)c1ccc(C(=O)N2CCCCC2)cc1)N1CCCCC1,-18.1
5,COc1ccccc1N1CCN(c2cc(=O)n(-c3ccc(Cl)cc3)c(=O)[nH]2)CC1,-7.77
6,CCCCNC(=O)CS(=O)Cc1nc(-c2cccc(C)c2)oc1C (centres undefined),-6.67
7,c1ccc(COc2ccc(Nc3ncnc4nc[nH]c34)cc2)cc1,7.49
8,Cc1nnc(Sc2nc3c(c(=O)[nH]c(=O)n3C)n2CCc2ccccc2)s1,-13.6
9,CCSC1=N/C(=C\c2ccc(C(=O)O)cc2)C(=O)S1,-3.52

# Assay: doxorubicin toxicity protection in MRP-1 cells – H69AR cells, CellTiter-Glo, duplicate, MRP-1 activator project, pilot screen (AID 807);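 further: compound pretreatment 18-22 h then 72 h combined with doxorubicin; 0% = doxorubicin alone and 100% = vehicle without doxorubicin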
# Details: H69AR viability with doxorubicin, CellTiter-Glo luminescence; at 10 µM; active compounds read high
row,Compound,viability increase [%]
1,Cn1c(C(=O)N2CCN(c3ncccn3)CC2)cc2c(=O)n(C)c3ccccc3c21,2.83
2,CC(=O)Nc1cc(NC(C)=O)c(CC(C)C)s1,-0.12
3,COc1ccc(Nc2cc(C)nc3nc(C)nn23)cc1Cl,-3.91
4,O=C(NC1CCCCCC1)C1C2C=CC3(CN(Cc4cccnc4)C(=O)C13)O2 (centres undefined),0.68
5,CCOC(=O)N1CCN(C(=O)CS(=O)Cc2nc(-c3cccc(C)c3)oc2C)CC1 (centres undefined),-1.34
6,CCOC(=O)Cc1csc(NC(=O)Nc2ccccc2)n1,-0.81
7,COc1ccccc1S(=O)(=O)Cc1ccc(C(=O)NCc2ccc3c(c2)OCO3)o1,-2.83
8,CCOC(=O)N1CCN(C(=O)c2cc3cc(Br)ccc3oc2=O)CC1,-3.3
9,Cn1cnnc1SCCC(=O)Nc1ccccc1,-1.01
10,Nc1c(C(=O)NCc2ccccc2)nnn1Cc1ccccc1,1.95
11,CCC(=O)Nc1nnc(-c2ccco2)o1,-0.45
12,O=C1C(C=NCc2ccco2)=C(O)c2ccccc21,-3.09
13,CCOC(=O)c1cnc2ccc(C(=O)OC)cc2c1NCCN1CCOCC1,-4.73
14,O=C(CSc1oc(-c2ccco2)nc1S(=O)(=O)c1ccc(Cl)cc1)NCC1CCCO1 (centres undefined),-1.13
15,O=C(Cn1c(NCCCO)nc2ccccc21)c1cccs1,-1.98
16,O=C(C1CC(c2ccc(F)cc2)=NO1)N1CCN(Cc2ccccc2)CC1 (centres undefined),-1.28
17,Cc1nccn1-c1c2c(c(C#N)c3nc4ccccc4n13)CCC2,-2.34
18,CCOC(=O)c1ccc(N=c2sc(C(=O)OC)cc(=O)n2CCCN2CCOCC2)cc1,-8.16
19,Cc1ccccc1-n1c(Cn2c(=O)sc3ccccc32)nnc1SCC(=O)Nc1nccs1,-5.13
20,Cc1cc(S(=O)(=O)N2CCN(c3ccc(F)cc3)CC2)c(C)s1,-3.11

row,Compound,viability increase [%]
1,Cc1cccc(-n2c(Cc3cc(=O)[nH]c(=O)[nH]3)nnc2SCC(=O)NCC2CCCO2)c1 (centres undefined),-2.52
2,CCOc1ccccc1Nc1ncnc2c1cnn2-c1ccccc1,3.06
3,CCC(C(=O)N1CC2(C)CC1CC(C)(C)C2)N1C(=O)c2ccccc2C1=O (centres undefined),-3.05
4,CCN(CC)S(=O)(=O)c1ccc(C2CNC(=O)C2)cc1 (centres undefined),1.75
5,CC(CNCc1ccc2c(c1)OCO2)NCc1ccc2c(c1)OCO2 (centres undefined),-3.34
6,CCCC(c1c(C)n(C)n(-c2ccccc2)c1=O)c1c(C)n(C)n(-c2ccccc2)c1=O,-1.18
7,CN1CCCc2cc3c(C(F)(F)F)cc(=O)oc3nc21,-1.33
8,O=C1CCCC2=C1C1(O)C(=O)c3ccccc3C1(O)O2 (centres undefined),-4.62
9,Clc1ccc(CSc2nnc(-c3cccnc3)n2Cc2ccco2)c(Cl)c1,-3.29
10,O=C(Cn1cc2c(n1)CCCCC2)NC1CCN(Cc2ccccc2)CC1,-1.57
11,CCCn1c(C(O)c2ccc3c(c2)OCO3)nc2ccccc21 (centres undefined),0.23
12,Cn1c(SCC(=O)Nc2ccc(F)cc2F)nnc1-c1cccnc1,-0.94
13,COc1ccccc1-c1nc2n(n1)C(c1ccccc1Cl)C(C(N)=O)=C(C)N2 (centres undefined),-6.22
14,COc1ccc(Nc2ccc3c(c2)=NC2(CCCCC2)[N+]=3[O-])cc1,-8.28
15,O=C(CNS(=O)(=O)c1ccc(C(=O)N2CCCCC2)cc1)N1CCCCC1,0.86
16,COc1ccccc1N1CCN(c2cc(=O)n(-c3ccc(Cl)cc3)c(=O)[nH]2)CC1,-2.22
17,CCCCNC(=O)CS(=O)Cc1nc(-c2cccc(C)c2)oc1C (centres undefined),-2.67
18,c1ccc(COc2ccc(Nc3ncnc4nc[nH]c34)cc2)cc1,-0.86
19,Cc1nnc(Sc2nc3c(c(=O)[nH]c(=O)n3C)n2CCc2ccccc2)s1,-0.89
20,CCSC1=N/C(=C\c2ccc(C(=O)O)cc2)C(=O)S1,-2.03
